Only some compounds are listed: those with a hit (about 1.3% of all), similar ones and a draw of the others.
Tn6 DDE FP – inhibitors of Tn6 peptide binding to human fibrin DD(E); Fibrin DD(E) TRITC-Tn6 fluorescence polarization displacement; inhibition, % at 8.3 µM; actives 0.21% (n = 370,000); P02675;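 active = inhibition above a per-campaign cutoff: mean of compounds within control limits plus 3 SD, cut at about 15% in these data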;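 note: 0% = median of all compound wells on the plate and 100% = blocking peptide control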
Target sequence (P02675 whole entry, looked up): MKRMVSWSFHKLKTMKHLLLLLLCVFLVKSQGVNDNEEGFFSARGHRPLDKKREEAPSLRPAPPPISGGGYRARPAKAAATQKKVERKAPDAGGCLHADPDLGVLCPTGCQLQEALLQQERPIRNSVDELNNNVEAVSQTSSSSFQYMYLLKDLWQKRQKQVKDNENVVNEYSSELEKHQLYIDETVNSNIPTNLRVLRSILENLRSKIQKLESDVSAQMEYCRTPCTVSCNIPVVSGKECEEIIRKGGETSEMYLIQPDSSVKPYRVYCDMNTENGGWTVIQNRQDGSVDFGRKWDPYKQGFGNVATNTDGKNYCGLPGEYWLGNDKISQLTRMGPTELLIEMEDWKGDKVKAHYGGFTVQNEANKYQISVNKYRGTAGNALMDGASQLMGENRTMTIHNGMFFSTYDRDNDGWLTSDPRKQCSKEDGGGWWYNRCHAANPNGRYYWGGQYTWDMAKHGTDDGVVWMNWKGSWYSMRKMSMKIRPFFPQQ
Tn7 DDE FP – DD(E)-Tn7 binding inhibition, primary FP screen; P02675; FP displacement of FITC-Tn7 peptide from fibrin DD(E); 0% = median of compound wells per plate; inhibition, % at 8.3 µM; AID 720508; actives 0.13% (n = 370,000);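 active = inhibition above the mean of compounds falling within the control limits plus 3 SD of them, cut at about 14% in these data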;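 note: 0% = plate median of compound wells and 100% = 10 µM Aha-Tn7 peptide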
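assay system = human clot-derived fibrin DD(E) complex | quantity = Fibrin-DD(E) at 2 µM final | timing = 10 min preincubation, 3 h with tracer, room temperature | signal = fluorescence polarization | measure = percent inhibition | benchmarks = high control wells with 10 µM unlabelled Aha-Tn7 peptide (full inhibition) | replicates = singlicate testing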
CRFR2-BP antag – blocks CRF-induced signaling of the CRF-BP/CRF-R2 complex; HEK293 CRF-R2/CRF-BP, CRF-induced calcium fluorescence; inhibition, % at 11.8 µM; actives 0.59% (n = 350,000); AID 588475;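 active = inhibition of the ligand-induced calcium signal above about 50% at the single tested concentration, limit read from the data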
CRFR2-BP ag – agonists of human CRF-binding protein/CRF-R2 receptor complex. HEK293 CRF-R2/CRF-BP, calcium dye fluorescence (FLIPR); percent of saturating CRF peptide response. activation, % at 13.2 µM. actives 0.46% (n = 350,000);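 active = activation of at least 50%, plus an integration ratio under a set limit after plate pattern correction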;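 note: plate controls were neutral control wells without compound for no effect and CRF at EC100 for full effect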
* hit, by the source's call; nt = not tested or not shown.

SMILES	Tn6 DDE FP	Tn7 DDE FP	CRFR2-BP antag	CRFR2-BP ag
COc1cc(C(=O)Nc2ccc(S(=O)(=O)Nc3cnc4ccccc4n3)cc2)cc(OC)c1OC	-6.4	-1.9	6.9	-1.6
COc1ccc(NC(=O)N(C)[C@H]2C[C@H]3c4[nH]c5c(-c6cccc(C)c6)cccc5c4CCN3C(=O)[C@H]2[C@H](C)O)cc1	-0.7	-12.6	nt	nt
CC(C)/C=C1\CC/C(=C\c2ccc(N(C)C)cc2)C1=O	6.3	-14.7	-190.8	166.0*
CCOC(=O)Cc1csc(NC(=O)CSc2nnc(-c3ccncc3)o2)n1	3.3	-6.8	-221.8	121.4*
Cn1cccc1C(=O)NC(=O)COC(=O)CCNS(=O)(=O)c1cccc(C(F)(F)F)c1	2.8	-2.9	-8.7	0.1
COc1cccc(OCC(C)CN2CCC(C(O)(c3ccccc3)c3ccccc3)CC2)c1 (stereo not given)	4.8	-1.2	nt	nt
CCCCOC(=O)Oc1ccc2c(=O)c(Oc3cccc(C)c3)coc2c1	-6.7	-3.1	56.4*	-2.1
CCN(CC)c1ccc(/C=C/C(=O)C2C(=O)C=C(C)OC2=O)cc1 (stereo not given)	-5.7	-5.0	-475.8	377.1*
CCC(CC)C(=O)Nc1cccc(C(=O)Nc2ccc(S(N)(=O)=O)cc2)c1	-2.9	-0.2	-7.1	0.4
COCCNC(=O)[C@]1(C#N)CC(=O)N(C)[C@@H]1c1ccccc1	2.2	-3.5	nt	nt
NC(=O)CCn1cnc2ccccc21	-0.4	-2.2	10.2	-0.8
Cc1ccc2oc(=O)c(/C=C(\O)CC(C)C)nc2c1	5.2	-1.7	-36.6	0.6
COc1ccc([N+](=O)[O-])cc1NC(=O)c1ccccc1SC	9.8	5.9	100.5*	-7.1
CCOC(=O)c1cc([N+](=O)[O-])c([N+](=O)[O-])cc1NC(C)=O	5.2	-1.9	51.5*	-3.4
Cc1cc2c(NS(=O)(=O)c3ccc(F)cc3)cccc2nn1	2.2	2.4	113.4*	-0.5
CC1(C)CC(=O)C(C2C3=C(CC(C)(C)CC3=O)Oc3ccc4ccccc4c32)C(=O)C1 (stereo not given)	-3.7	-6.1	81.2*	25.6
COc1cccc(CNS(=O)(=O)c2cc3c(cc2Br)CC(C)N3C(C)=O)c1 (stereo not given)	-4.9	-0.7	nt	nt
CC(C)NS(=O)(=O)c1ccc(NC(=O)C(C)Oc2ccc(C(=O)c3ccccc3)cc2)cc1 (stereo not given)	3.5	2.2	-115.2	161.6*
COC(=O)N1CCCC1c1cccc2[nH]cc(C)c12 (stereo not given)	-5.1	-5.4	nt	nt
O=S(=O)(c1ccc(F)cc1)n1c(CN2CCOCC2)nc2ccccc21	4.9	0.0	nt	nt
O=C(NCc1ccccc1)[C@@H]1CCCN1C(=O)[C@H]1CCCN1C(=O)c1ccc(Cl)cc1	-4.7	-0.1	nt	nt
O=C(CCc1ccccc1)N[C@H]1C(=O)CCC[C@]12C(=O)N(Cc1ccccc1)c1ccccc12	0.1	-3.8	nt	nt
COCCn1c(C)cc(C(=O)COC(=O)c2cc3c(s2)CCC3)c1C	3.4	1.1	64.1*	-1.3
O=C(Nc1nc2ncccn2c1-c1ccc(F)c(F)c1)c1ccccc1	2.8	-2.3	nt	nt
COC(=O)CNC(=O)COC(=O)C(Cc1ccccc1)NC(=O)c1ccco1 (stereo not given)	-10.9	-0.8	3.2	55.4*
SMILES	Tn6 DDE FP	Tn7 DDE FP	CRFR2-BP antag	CRFR2-BP ag
CN1C(c2ccc(F)cc2)=CS/C1=C(/C#N)c1nnc(N2CCOCC2)n1-c1ccccc1	-5.2	-5.2	95.5*	-2.2
CCn1cc(/C=C/c2cc[n+](C)cc2)c2ccccc21	-3.4	-59.5	-24.4	56.2*
C/C(=N\NC(=O)C(C)Oc1ccc([N+](=O)[O-])cc1)c1ccccn1 (stereo not given)	5.2	-0.4	55.4*	0.3
COc1cccc(CN2CCN(Cc3cc(OC)c(OC)cc3[N+](=O)[O-])CC2)c1	nt	nt	63.6*	0.8
COc1cc(/C=C/C(=O)CC(=O)/C=C/c2ccc(O)c(OC)c2)ccc1O	-2.7	-2.5	-188.0	214.3*
COc1cccc2c1C(=N)c1c(O)c3c(c(O)c1C2=O)CC(O)(C(C)=O)CC3OC1CC(N)C(O)C(C)O1 (stereo not given)	nt	nt	27.2	-1.7
CCN(CC)c1cccc(OC2=NS(=O)(=O)c3ccccc32)c1	111.0*	4.5	9.9	-1.9
CC(C)(C)C(=O)Nc1sc(-c2ccccc2)cc1C(=O)O	-3.0	9.7	15.8	0.6
Cc1c(-n2cc(C(=O)c3cc(F)ccc3O)cc(C#N)c2=O)c(=O)n(-c2ccccc2)n1C	2.3	-6.0	-10.1	51.1*
Cc1cccc(C(=O)NC(=S)NNC(=O)c2ccc(Cl)cc2)c1	-4.2	5.9	-148.4	212.7*
COc1ccc2[nH]c3c(c2c1)CCN[C@]31C(=O)N(C)c2ccccc21	-3.5	9.2	nt	nt
O=C(CCN1CCOCC1)c1ccc2c(c1)OCCO2	1.4	1.6	10.5	0.8
CCOC(=O)Cc1nc(N2CCN(CCO)CC2)c2c(C)c(C(=O)OCC)sc2n1	7.6	-6.0	nt	nt
CCc1ccc(S(=O)(=O)/N=C2\C=C(Nc3ccc(O)cc3)C(=O)c3ccccc32)cc1	nt	nt	140.1*	-3.4
COCCCNC(=O)C[C@H]1C[C@@]2(C(=O)OC)C(=C[C@H](C(C)C)O[C@@H]2C2CC2)N(Cc2ccc3c(c2)OCO3)C1=O	-4.8	0.9	nt	nt
COc1ccc(CNc2oc(COc3ccccc3)nc2C#N)cc1	-8.5	-12.7	51.8*	-5.5
CN(CCO)C1CN(Cc2cn(Cc3ccccc3C(F)(F)F)nn2)S(=O)(=O)C1 (stereo not given)	1.8	3.2	nt	nt
Cc1ccc(-n2nnnc2SCc2nnc(-c3ccccc3Br)o2)cc1	-0.1	1.4	135.9*	1.2
O=c1oc(-c2ccco2)nc2sc3c(c12)CCCC3	-1.9	2.9	51.6*	1.0
CCN(CC)C1Oc2cc3c(cc2C(c2cccc(OC)c2O)C1C)OCO3 (stereo not given)	-6.5	3.5	120.4*	-0.3
Cc1ccc(-c2noc(CN3CCC(C(N)=O)CC3)n2)cc1	1.1	-4.3	-55.0	50.7*
O=C(Nc1ccc(Oc2ccccc2)cc1)C1CCN(c2nnc(-n3cccc3)s2)CC1	0.3	-0.9	nt	nt
CC(C)NC(=O)N[C@H]1C[C@@H]2O[C@H](CO)CC[C@@H]2O[C@@H]1CCc1ccc(-c2ccccc2F)cc1	2.4	6.2	nt	nt
O=C1/C(=C\c2cc(Br)cc(Br)c2O)SC(=S)N1Cc1ccccc1	nt	nt	63.6*	20.7
O=C(COc1ccc(Cl)cc1Cl)Nc1ccccc1F	4.8	0.3	125.1*	3.4
Cc1n[nH]c(C)c1S(=O)(=O)NCCc1ccccc1F	7.2	0.6	nt	nt
CCc1nnc(NC(=S)Nc2ccccc2)s1	-5.0	0.7	56.9*	-2.0
COC(=O)C1=C(C)N(Cc2ccccc2C(F)(F)F)C(=NCc2cc(OC)c(OC)c(OC)c2)NC1c1cccc(C(F)(F)F)c1 (stereo not given)	0.2	1.3	nt	nt
COc1cc(/C=C/C(=O)/C=C(O)/C=C/c2ccc(O)c(OC)c2)ccc1O	-7.2	-7.4	-75.3	130.4*
CC(=O)N1c2ccc(S(=O)(=O)N(C)CC(=O)N3CCCC3)cc2CC1C (stereo not given)	nt	nt	-4.8	-0.3

Source: PubChem BioAssay
